# Active and inactive are the calls of the source. No cut-off for these calls is given here.
# How the values were obtained:
# Assay type in all cases: functional
# Hs-578T = assay: Growth inhibition of human Hs578T cells at 10 uM after 48 hrs by SRB assay
# Procedure, shortened: (§1)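 Cells grown in RPMI 1640 with 5% FBS and 2 mM L-glutamine, plated at 5000–40,000 cells/well by doubling time and preincubated 24 h (37 °C, 5% CO2); a time-zero plate is TCA-fixed. Single dose added, then 48 h incubation. Fixed with cold TCA, stained with 0.4% SRB, dye solubilized in 10 mM Tris base, absorbance at 515 nm; percent growth vs time-zero and untreated control.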
# BT-549 = assay: Growth inhibition of human BT549 cells at 10 uM after 48 hrs by SRB assay; details: BT-549, 48 h, read-out: GI; procedure, shortened: as §1
# SF-539 = assay: Growth inhibition of human SF539 cells at 10 uM after 48 hrs by SRB assay; procedure, shortened: as §1
# UACC-257 = assay: Growth inhibition of human UACC257 cells at 10 uM after 48 hrs by SRB assay; details: UACC-257, 48 h, read-out: GI
# Procedure, shortened: (§2)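 NCI 60-cell-line screen with a single 10 µM dose. Cells are grown in RPMI 1640 with 5% FBS and 2 mM L-glutamine, plated at 5000–40,000 cells/well according to doubling time, and preincubated 24 h at 37 °C, 5% CO2; time-zero plates are TCA-fixed at that point. Drug exposure is 48 h. Adherent cells are fixed with cold TCA, stained with 0.4% SRB in 1% acetic acid and read at 515 nm. Percent growth is calculated relative to time-zero and untreated controls and reported as GI%.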
# HCT-116 = assay: Growth inhibition of human HCT116 cells at 10 uM after 48 hrs by SRB assay; details: HCT-116, 48 h, read-out: GI; procedure, shortened: as §1
# HOP-92 = assay: Growth inhibition of human HOP92 cells at 10 uM after 48 hrs by SRB assay; details: HOP-92, 48 h, read-out: GI; procedure, shortened: as §1
# OVCAR-4 = assay: Growth inhibition of human OVCAR4 cells at 10 uM after 48 hrs by SRB assay; details: OVCAR-4, 48 h, read-out: GI; procedure, shortened: as §1
# UACC-62 = assay: Growth inhibition of human UACC62 cells at 10 uM after 48 hrs by SRB assay; details: UACC-62, 48 h, read-out: GI; procedure, shortened: as §2
# MDA-MB-231 = assay: Growth inhibition of human MDA-MB-231 cells at 10 uM after 48 hrs by SRB assay; details: MDA-MB-231, 48 h, read-out: GI; procedure, shortened: as §1
# LOX IMVI = assay: Growth inhibition of human LOXIMVI cells at 10 uM after 48 hrs by SRB assay; details: read-out: GI; procedure, shortened: as §1
# MDA-MB-435 = assay: Growth inhibition of human MDA-MB-435 cells at 10 uM after 48 hrs by SRB assay; details: MDA-MB-435, 48 h, read-out: GI; procedure, shortened: as §1
# COLO 205 = assay: Growth inhibition of human COLO205 cells at 10 uM after 48 hrs by SRB assay; details: COLO 205, 48 h, read-out: GI; procedure, shortened: as §1
# A498 = assay: Growth inhibition of human A498 cells at 10 uM after 48 hrs by SRB assay; procedure, shortened: as §1
# MCF7 = assay: Growth inhibition of human MCF7 cells at 10 uM after 48 hrs by SRB assay; details: MCF7, 48 h, read-out: GI; procedure, shortened: as §1
# RXF 393 = assay: Growth inhibition of human RXF393 cells at 10 uM after 48 hrs by SRB assay; details: RXF 393, 48 h, read-out: GI; procedure, shortened: as §1
# K562 = assay: Growth inhibition of human K562 cells at 10 uM after 48 hrs by SRB assay; details: K562, 48 h, read-out: GI; procedure, shortened: as §1
# CCRF-CEM = assay: Growth inhibition of human CCRF-CEM cells at 10 uM after 48 hrs by SRB assay; details: read-out: GI; procedure, shortened: as §1
# SN12C = assay: Growth inhibition of human SN12C cells at 10 uM after 48 hrs by SRB assay; details: read-out: GI; procedure, shortened: as §2
# CAKI-1 = assay: Growth inhibition of human Caki1 cells at 10 uM after 48 hrs by SRB assay; details: CAKI-1, 48 h, read-out: GI; procedure, shortened: as §1
# SR = assay: Growth inhibition of human SR cells at 10 uM after 48 hrs by SRB assay; details: read-out: GI; procedure, shortened: as §2
# IGROV-1 = assay: Growth inhibition of human IGROV1 cells at 10 uM after 48 hrs by SRB assay; details: IGROV-1, 48 h, read-out: GI; procedure, shortened: as §1
# SK-OV-3 = assay: Growth inhibition of human SKOV3 cells at 10 uM after 48 hrs by SRB assay; details: SK-OV-3, 48 h, read-out: GI; procedure, shortened: as §2
# NCI-H23 = assay: Growth inhibition of human NCI-H23 cells at 10 uM after 48 hrs by SRB assay; details: NCI-H23, 48 h, read-out: GI; procedure, shortened: as §1
# SF-295 = assay: Growth inhibition of human SF295 cells at 10 uM after 48 hrs by SRB assay; details: SF-295, 48 h, read-out: GI; procedure, shortened: as §1
# HL-60(TB) = assay: Growth inhibition of human HL-60(TB) cells at 10 uM after 48 hrs by SRB assay; details: HL-60, 48 h, read-out: GI
# Procedure, shortened: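 Single-concentration pass across the 60-line panel in RPMI 1640 with 5% FBS. Cells preincubated 24 h, then exposed 48 h at 37 °C, 5% CO2. Read by SRB staining with absorbance at 515 nm. Percent growth is taken relative to time-zero and untreated controls and reported as percent growth inhibition (GI %).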
# HT-29 = assay: Growth inhibition of human HT-29 cells at 10 uM after 48 hrs by SRB assay; details: HT-29, 48 h, read-out: GI; procedure, shortened: as §1
# U-251 = assay: Growth inhibition of human U251 cells at 10 uM after 48 hrs by SRB assay; details: U-251, 48 h, read-out: GI; procedure, shortened: as §2
# NCI-H460 = assay: Growth inhibition of human NCI-H460 cells at 10 uM after 48 hrs by SRB assay; details: NCI-H460, 48 h, read-out: GI; procedure, shortened: as §1
# NCI-H322M = assay: Growth inhibition of human NCI-H322M cells at 10 uM after 48 hrs by SRB assay; details: read-out: GI; procedure, shortened: as §1
# SNB-75 = assay: Growth inhibition of human SNB75 cells at 10 uM after 48 hrs by SRB assay; details: SNB-75, 48 h, read-out: GI; procedure, shortened: as §2
# ACHN = assay: Growth inhibition of human ACHN cells at 10 uM after 48 hrs by SRB assay; details: read-out: GI; procedure, shortened: as §1
# [1] = Growth inhibition of human HCC2998 cells at 10 uM after 48 hrs by SRB assay; details: HCC 2998, 48 h, read-out: GI; procedure, shortened: as §1
# M14 = assay: Growth inhibition of human M14 cells at 10 uM after 48 hrs by SRB assay; details: M14, 48 h, read-out: GI; procedure, shortened: as §1
# SK-MEL-28 = assay: Growth inhibition of human SK-MEL-28 cells at 10 uM after 48 hrs by SRB assay; details: SK-MEL-28, 48 h, read-out: GI; procedure, shortened: as §1
Compound,inhibition of growth at 10 µM (BT-549),inhibition of growth at 10 µM (UACC-257),inhibition of growth at 10 µM (HCT-116),inhibition of growth at 10 µM (HOP-92),inhibition of growth at 10 µM (OVCAR-4),inhibition of growth at 10 µM (UACC-62),inhibition of growth at 10 µM (MDA-MB-231),inhibition of growth at 10 µM (LOX IMVI),inhibition of growth at 10 µM (MDA-MB-435),inhibition of growth at 10 µM (COLO 205),inhibition of growth at 10 µM (MCF7),inhibition of growth at 10 µM (RXF 393),inhibition of growth at 10 µM (K562),inhibition of growth at 10 µM (CCRF-CEM),inhibition of growth at 10 µM (SN12C),inhibition of growth at 10 µM (CAKI-1),inhibition of growth at 10 µM (SR),inhibition of growth at 10 µM (IGROV-1),inhibition of growth at 10 µM (SK-OV-3),inhibition of growth at 10 µM (NCI-H23),further results
O=c1[nH]cc(F)c(=O)[nH]1 [FLUOROURACIL],37.8%,19.5%,17.8%,50.6%,59.4%,39.7%,78.1%,30.4%,36.6%,40.2%,11.5%,34.3%,42.3%,57.1%,54%,39.4%,24.8%,51.2%,77.5%,39%,growth inhibition (GI) (Hs-578T): Active; growth inhibition (GI) (SF-539): Active; growth inhibition (GI) (A498): Active; inhibition of growth at 10 µM (SF-295): 69.1%; inhibition of growth at 10 µM (HL-60(TB)): 47.9%; inhibition of growth at 10 µM (HT-29): 27.1%; inhibition of growth at 10 µM (U-251): 50.3%; inhibition of growth at 10 µM (NCI-H460): 13%; inhibition of growth at 10 µM (NCI-H322M): 59.5%; inhibition of growth at 10 µM (SNB-75): 65.9%; inhibition of growth at 10 µM (ACHN): 39.3%
O=c1c2cccc3c(Nc4ccc(Br)cn4)ccc(c32)c2nc3ccccc3n12,< 20%,< 20%,< 20%,37.6%,46.3%,< 20%,33.8%,< 20%,< 20%,< 20%,95.8%,< 20%,< 20%,< 20%,< 20%,< 20%,47.1%,51.1%,< 20%,< 20%,"inhibition of growth at 10 µM (Hs-578T; read-out: GI): < 20%; inhibition of growth at 10 µM (SF-539; SF-539, 48 h, read-out: GI): < 20%; inhibition of growth at 10 µM [1]: 25.2%; inhibition of growth at 10 µM (A498; A498, 48 h, read-out: GI): < 20%; inhibition of growth at 10 µM (M14): < 20%; inhibition of growth at 10 µM (SK-MEL-28): 27.1%; inhibition of growth at 10 µM (SF-295): < 20%; inhibition of growth at 10 µM (HL-60(TB)): < 20%; inhibition of growth at 10 µM (HT-29): < 20%; inhibition of growth at 10 µM (U-251): < 20%; inhibition of growth at 10 µM (NCI-H460): < 20%; inhibition of growth at 10 µM (NCI-H322M): 22.1%; inhibition of growth at 10 µM (SNB-75): 56%; inhibition of growth at 10 µM (ACHN): < 20%"

# From ChEMBL document CHEMBL2424551, “Synthesis, in vitro evaluation and molecular modelling of naphthalimide analogue as anticancer agents” (2013)
